# Source: ChEMBL document CHEMBL1275283, “Synthesis and evaluation of novel stearoyl-CoA desaturase 1 inhibitors: 1'-{6-[5-(pyridin-3-ylmethyl)-1,3,4-oxadiazol-2-yl]pyridazin-3-yl}-3,4-dihydrospiro[chromene-2,4'-piperidine] analogs” (Eur J Med Chem, 2010)
# Tests used:
# [1] = molecular target: T1, Stearoyl-CoA desaturase (Homo sapiens, UniProt O00767); test: Inhibition of human SCD1 expressed in HEK293A cells assessed as reduction in conversion of [14C]stearic acid to [14C]oleic acid after 30 mins; format: cell-based, HEK293-A
# T1 sequence (O00767 whole entry): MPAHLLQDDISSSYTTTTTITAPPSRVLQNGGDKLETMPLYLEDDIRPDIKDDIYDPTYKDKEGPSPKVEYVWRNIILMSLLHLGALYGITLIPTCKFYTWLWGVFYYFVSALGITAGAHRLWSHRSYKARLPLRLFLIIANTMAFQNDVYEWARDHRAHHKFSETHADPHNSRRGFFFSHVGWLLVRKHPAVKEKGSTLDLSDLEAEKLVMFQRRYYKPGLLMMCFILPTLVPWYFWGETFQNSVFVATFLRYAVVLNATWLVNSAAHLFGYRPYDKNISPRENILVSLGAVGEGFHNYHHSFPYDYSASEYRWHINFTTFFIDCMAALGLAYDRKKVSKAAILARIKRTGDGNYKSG
# Procedure, shortened: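 293A cells stably expressing human SCD1 (G418-selected) grown to confluence in DMEM + 10% FBS. Cells preincubated with compound 30 min, then given 0.1 µCi [14C]stearate for 4 h. Lipids saponified in KOH, separated by AgNO3-TLC, and the [14C]oleate/[14C]stearate ratio used as activity. IC50 derived from this read-out.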
# [2] = molecular target: T2, Acyl-CoA desaturase 1 (Mus musculus, UniProt P13516); test: Inhibition of SCD1 in mouse microsome assessed as reduction in conversion of [14C]stearic acid to [14C]oleic acid after 30 mins; format: microsomes
# T2 sequence (P13516 whole entry): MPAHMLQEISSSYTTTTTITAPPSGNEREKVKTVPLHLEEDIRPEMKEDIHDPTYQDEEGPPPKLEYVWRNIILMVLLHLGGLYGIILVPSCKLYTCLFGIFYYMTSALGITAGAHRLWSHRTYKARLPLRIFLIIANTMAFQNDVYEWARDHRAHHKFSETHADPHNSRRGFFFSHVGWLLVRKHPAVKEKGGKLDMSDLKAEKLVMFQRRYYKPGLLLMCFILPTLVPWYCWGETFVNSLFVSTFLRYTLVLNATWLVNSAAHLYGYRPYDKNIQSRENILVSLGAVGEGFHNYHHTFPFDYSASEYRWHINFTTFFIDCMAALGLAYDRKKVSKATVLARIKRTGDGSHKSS
# [3] = molecular target: T1, Stearoyl-CoA desaturase; test: Inhibition of SCD1 in HEK293A cell microsomes assessed as reduction in conversion of [14C]stearic acid to [14C]oleic acid after 30 mins; parameters: species or system HEK293-A, Microsome
# [4] = tested on: Mus musculus; test: Inhibition of liver SCD1 activity in po dosed db/db mouse assessed as reduction in conversion of [14C]stearic acid to [14C]oleic acid; format: functional; conditions: read-out: ID50 (the source's name)
# Procedure, shortened: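 Seven-week-old male db/db mice dosed by oral gavage 2 h before i.p. [14C]stearate (100 µCi/kg in saline with 2% BSA). Livers harvested 1 h later and homogenized in cold PBS. Saponified homogenate analyzed by AgNO3-TLC for the [14C]oleate/[14C]stearate ratio. ID50 is the dose giving 50% inhibition.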
# [5] = molecular target: T1, Stearoyl-CoA desaturase; test: Inhibition of human SCD1
# Procedure, shortened: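 Microsomes from 293A cells as the human SCD1 source, preincubated with compound for 10 min at room temperature. Reaction run 60 min at 37 °C in pH 7.4 phosphate buffer with ATP 1 mM, NADH 1.25 mM, CoA and [14C] stearate. Product saponified and separated on AgNO3-TLC. Activity is the [14C] oleate/stearate ratio. IC50 by linear regression; mean of ≥2 experiments.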
# [6] = Aqueous solubility of the compound at acidic JP-1 solution of pH 1.2 by HPLC analysis; format: physicochemical
# Procedure, shortened: (§1)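 Solubility measured in purchased aqueous acidic JP-1 (pH 1.2) or neutral JP-2 (pH 6.8) media. Samples analyzed by HPLC, with UV peak area compared to a calibration standard of 250 µM compound in CH3CN/water 1:1. Means of at least two experiments.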
# [7] = Aqueous solubility of the compound at neutral JP-2 solution of pH 6.8 by HPLC analysis; format: physicochemical; procedure, shortened: as §1
Structure (SMILES),IC50 [1],IC50 [2],IC50 [3],ED50 [4],IC50 [5],solubility [6],solubility [7]
c1ccc(Cc2nnc(-c3ccc(N4CCC5(CCc6ccccc6O5)CC4)nn3)o2)nc1,9 nM,3 nM,4 nM,6 mg/kg,–,–,–
c1ccc2c(c1)CCC1(CCN(c3ccc(-c4nnc(Cc5ccncc5)o4)nn3)CC1)O2,7 nM,4 nM,6 nM,7 mg/kg,–,–,–
FC(F)(F)c1cccc2c1CCC1(CCN(c3ccc(-c4nnc(Cc5cccnc5)o4)nn3)CC1)O2,–,0.06 nM,0.03 nM,0.4 mg/kg,0.03 nM,88 µM,< 0.5 µM
Fc1ccc(F)c2c1CCC1(CCN(c3ccc(-c4nnc(Cc5cccnc5)o4)nn3)CC1)O2,1 nM,0.5 nM,0.1 nM,< 2 mg/kg,–,–,–
